Laboratory results as given in ChEMBL document CHEMBL4715736, “Identification of anticancer agents based on the thieno[2,3-b]pyridine and 1H-pyrazole molecular scaffolds” (2016).

How the values were obtained:
Assay type in all cases: functional
HCT-15 [1] = experiment: Growth inhibition of human HCT-15 cells incubated for 48 hrs by sulforhodamine B assay
In short: (§1)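 NCI60 panel at the NCI Developmental Therapeutics Program. Only compounds active in the 10 µM screen went to dose-response testing. GI50, the concentration giving 50% of maximal inhibition of proliferation, and TGI, the concentration giving total growth inhibition, were derived from the dose-response curves.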

M14 = experiment: Growth inhibition of human M14 cells assessed as cell growth at 0.01 uM incubated for 48 hrs by sulforhodamine B assay relative to control; conditions: read-out: Activity
HOP-62 = experiment: Growth inhibition of human HOP-62 cells incubated for 48 hrs by sulforhodamine B assay; in short: as §1
BT-549 = experiment: Growth inhibition of human BT-549 cells incubated for 48 hrs by sulforhodamine B assay
In short: (§2)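 NCI Developmental Therapeutics Program NCI60 panel. Compounds that were active in the 10 µM one-dose screen went on to dose–response testing. Growth at each concentration is expressed relative to untreated control (100%). GI50 (concentration giving 50% of maximal inhibition of proliferation) and TGI (concentration giving total growth inhibition) were derived from the curves.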

SK-OV-3 = experiment: Growth inhibition of human SK-OV-3 cells assessed as cell growth at 0.01 uM incubated for 48 hrs by sulforhodamine B assay relative to control; conditions: read-out: Activity
SW-620 = experiment: Growth inhibition of human SW-620 cells assessed as cell growth at 1 uM incubated for 48 hrs by sulforhodamine B assay relative to control; conditions: read-out: Activity
COLO 205 = experiment: Growth inhibition of human COLO 205 cells assessed as cell growth at 1 uM incubated for 48 hrs by sulforhodamine B assay relative to control; conditions: read-out: Activity; in short: as §2
A549 = experiment: Growth inhibition of human A549/ATCC cells assessed as cell growth at 0.01 uM incubated for 48 hrs by sulforhodamine B assay relative to control; conditions: read-out: Activity; in short: as §2
HCT-15 [2] = experiment: Growth inhibition of human HCT-15 cells assessed as cell growth at 0.1 uM incubated for 48 hrs by sulforhodamine B assay relative to control; conditions: read-out: Activity
A498 = experiment: Growth inhibition of human A498 cells incubated for 48 hrs by sulforhodamine B assay; conditions: for CC50: read-out: LC50 (the source's name); in short: as §2
IGROV-1 = experiment: Growth inhibition of human IGROV-1 cells assessed as cell growth at 0.01 uM incubated for 48 hrs by sulforhodamine B assay relative to control; conditions: read-out: Activity
U-251 [3] = experiment: Growth inhibition of human U-251 cells assessed as cell growth at 100 uM incubated for 48 hrs by sulforhodamine B assay relative to control; conditions: read-out: Activity
UACC-257 [4] = experiment: Growth inhibition of human UACC-257 cells assessed as cell growth at 100 uM incubated for 48 hrs by sulforhodamine B assay relative to control; conditions: read-out: Activity
U-251 [5] = experiment: Growth inhibition of human U-251 cells incubated for 48 hrs by sulforhodamine B assay
In short: (§3)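 NCI DTP 60-line human tumour panel. Dose-response curves were run only for ligands active in the initial 10 µM screen. GI50 (concentration giving 50% of maximal inhibition of proliferation) and TGI (concentration giving total growth inhibition) were derived from these curves.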

Malme-3M = experiment: Growth inhibition of human Malme-3M cells assessed as cell growth at 0.01 uM incubated for 48 hrs by sulforhodamine B assay relative to control; conditions: read-out: Activity
SNB-75 = experiment: Growth inhibition of human SNB-75 cells assessed as cell growth at 100 uM incubated for 48 hrs by sulforhodamine B assay relative to control; conditions: read-out: Activity
MDA-MB-468 = experiment: Growth inhibition of human MDA-MB-468 cells assessed as cell growth at 0.01 uM incubated for 48 hrs by sulforhodamine B assay relative to control; conditions: read-out: Activity
TK-10 = experiment: Growth inhibition of human TK-10 cells assessed as cell growth at 100 uM incubated for 48 hrs by sulforhodamine B assay relative to control; conditions: read-out: Activity
UACC-257 [6] = experiment: Growth inhibition of human UACC-257 cells assessed as cell growth at 0.1 uM incubated for 48 hrs by sulforhodamine B assay relative to control; conditions: read-out: Activity
MDA-MB-435 = experiment: Growth inhibition of human MDA-MB-435 cells assessed as cell growth at 0.1 uM incubated for 48 hrs by sulforhodamine B assay relative to control; conditions: read-out: Activity
RPMI-8226 = experiment: Growth inhibition of human RPMI-8226 cells assessed as cell growth at 0.01 uM incubated for 48 hrs by sulforhodamine B assay relative to control; conditions: read-out: Activity
KM12 = experiment: Growth inhibition of human KM12 cells assessed as cell growth at 1 uM incubated for 48 hrs by sulforhodamine B assay relative to control; conditions: read-out: Activity
NCI-H522 = experiment: Growth inhibition of human NCI-H522 cells assessed as cell growth at 1 uM incubated for 48 hrs by sulforhodamine B assay relative to control; conditions: read-out: Activity
HCT-15 [7] = experiment: Growth inhibition of human HCT-15 cells assessed as cell growth at 1 uM incubated for 48 hrs by sulforhodamine B assay relative to control; conditions: read-out: Activity
OVCAR-8 = experiment: Growth inhibition of human OVCAR-8 cells assessed as cell growth at 100 uM incubated for 48 hrs by sulforhodamine B assay relative to control; conditions: read-out: Activity
NCI-H460 = experiment: Growth inhibition of human NCI-H460 cells incubated for 48 hrs by sulforhodamine B assay; in short: as §1
HT-29 = experiment: Growth inhibition of human HT-29 cells assessed as cell growth at 0.1 uM incubated for 48 hrs by sulforhodamine B assay relative to control; conditions: read-out: Activity
RXF 393 = experiment: Growth inhibition of human RXF 393 cells incubated for 48 hrs by sulforhodamine B assay; conditions: for CC50: read-out: LC50 (the source's name); in short: as §3
Hs-578T [8] = experiment: Growth inhibition of human Hs-578T cells assessed as cell growth at 1 uM incubated for 48 hrs by sulforhodamine B assay relative to control; conditions: read-out: Activity
SF-268 = experiment: Growth inhibition of human SF-268 cells assessed as cell growth at 0.01 uM incubated for 48 hrs by sulforhodamine B assay relative to control; conditions: read-out: Activity
K562 = experiment: Growth inhibition of human K562 cells incubated for 48 hrs by sulforhodamine B assay; in short: as §1
OVCAR-4 = experiment: Growth inhibition of human OVCAR-4 cells assessed as cell growth at 0.1 uM incubated for 48 hrs by sulforhodamine B assay relative to control; conditions: read-out: Activity
Hs-578T [9] = experiment: Growth inhibition of human Hs-578T cells incubated for 48 hrs by sulforhodamine B assay; conditions: for CC50: read-out: LC50 (the source's name); in short: as §1
MCF7 = experiment: Growth inhibition of human MCF7 cells assessed as cell growth at 100 uM incubated for 48 hrs by sulforhodamine B assay relative to control; conditions: read-out: Activity
NCI-H23 = experiment: Growth inhibition of human NCI-H23 cells assessed as cell growth at 100 uM incubated for 48 hrs by sulforhodamine B assay relative to control; conditions: read-out: Activity

Cc1ccc(NC(=O)c2sc3nc4c(cc3c2N)C(=O)CCC4)cc1C
GI50 (HCT-15 [1]): 0.486 µM | LC50 (HCT-15 [1]): > 100 µM | TGI (HCT-15 [1]): > 100 µM | growth at 0.01 µM (M14): 96% | GI50 (HOP-62): 0.605 µM | LC50 (HOP-62): > 100 µM | TGI (HOP-62): > 100 µM | TGI (BT-549): > 100 µM | CC50 (BT-549; read-out: LC50 (the source's name)): > 100 µM | growth at 0.01 µM (SK-OV-3): 103% | growth at 1 µM (SW-620): 19% | growth at 1 µM (COLO 205): -13% | growth at 0.01 µM (A549): 100% | growth at 0.1 µM (HCT-15 [2]): 90% | GI50 (A498): 0.198 µM | CC50 (A498): > 100 µM | growth at 0.01 µM (IGROV-1): 104% | growth at 100 µM (U-251 [3]): -9% | growth at 100 µM (UACC-257 [4]): 35% | GI50 (U-251 [5]): 0.68 µM | LC50 (concentration killing 50% of cells) (U-251 [5]): > 100 µM | TGI (U-251 [5]): ≥ 100 µM | growth at 0.01 µM (Malme-3M): 96% | growth at 100 µM (SNB-75): 10% | growth at 0.01 µM (MDA-MB-468): 95% | growth at 100 µM (TK-10): 47% | growth at 0.1 µM (UACC-257 [6]): 92% | growth at 0.1 µM (MDA-MB-435): 60% | growth at 0.01 µM (RPMI-8226): 99% | growth at 1 µM (KM12): 24% | growth at 1 µM (NCI-H522): 1% | growth at 1 µM (HCT-15 [7]): 32% | growth at 100 µM (OVCAR-8): 11% | GI50 (NCI-H460): 0.374 µM | LC50 (NCI-H460): > 100 µM | TGI (NCI-H460): ≥ 100 µM | growth at 0.1 µM (HT-29): 104% | GI50 (RXF 393): 0.222 µM | CC50 (RXF 393): > 100 µM | growth at 1 µM (Hs-578T [8]): 16% | growth at 0.01 µM (SF-268): 95% | GI50 (K562): 0.468 µM | LC50 (concentration killing 50% of cells) (K562): > 100 µM | TGI (K562): 35 µM | growth at 0.1 µM (OVCAR-4): 82% | GI50 (Hs-578T [9]): 0.356 µM | TGI (Hs-578T [9]): > 100 µM | CC50 (Hs-578T [9]): > 100 µM | growth at 100 µM (MCF7): 8%

CCc1cccc(C)c1NC(=O)c1sc2nc3c(cc2c1N)C(=O)CCC3
GI50 (HCT-15 [1]): 0.471 µM | LC50 (HCT-15 [1]): > 100 µM | TGI (HCT-15 [1]): > 100 µM | growth at 0.01 µM (M14): 96% | GI50 (HOP-62): 0.679 µM | LC50 (HOP-62): > 100 µM | TGI (HOP-62): > 100 µM | growth at 1 µM (SW-620): 17% | growth at 1 µM (COLO 205): -19% | growth at 0.01 µM (A549): 96% | growth at 0.1 µM (HCT-15 [2]): 92% | GI50 (A498): 0.178 µM | TGI (A498): 0.665 µM | CC50 (A498): > 100 µM | growth at 0.01 µM (IGROV-1): 101% | growth at 100 µM (U-251 [3]): 4% | growth at 100 µM (UACC-257 [4]): -13% | GI50 (U-251 [5]): 0.57 µM | LC50 (concentration killing 50% of cells) (U-251 [5]): > 100 µM | TGI (U-251 [5]): > 100 µM | growth at 0.01 µM (Malme-3M): 96% | growth at 100 µM (SNB-75): 29% | growth at 0.01 µM (MDA-MB-468): 91% | growth at 0.1 µM (UACC-257 [6]): 82% | growth at 0.1 µM (MDA-MB-435): 71% | growth at 100 µM (NCI-H23): 14% | growth at 0.01 µM (RPMI-8226): 101% | growth at 1 µM (KM12): 24% | growth at 1 µM (HCT-15 [7]): 29% | growth at 100 µM (OVCAR-8): -2% | GI50 (NCI-H460): 0.355 µM | LC50 (NCI-H460): > 100 µM | TGI (NCI-H460): 12.6 µM | GI50 (RXF 393): 0.202 µM | CC50 (RXF 393): > 100 µM | growth at 1 µM (Hs-578T [8]): 20% | growth at 0.01 µM (SF-268): 97% | GI50 (K562): 0.341 µM | LC50 (concentration killing 50% of cells) (K562): ≥ 100 µM | TGI (K562): 15.8 µM | growth at 0.1 µM (OVCAR-4): 91% | TGI (Hs-578T [9]): > 100 µM | CC50 (Hs-578T [9]): > 100 µM | growth at 100 µM (MCF7): -1%
